Data taken from ChEMBL document CHEMBL1134591, “N-Aryl sulfonyl homocysteine hydroxamate inhibitors of matrix metalloproteinases: further probing of the S(1), S(1)', and S(2)' pockets” (J Med Chem, 2001).

What was measured:
Stromelysin-1 = Stromelysin-1 (Homo sapiens, UniProt P08254); experiment: In vitro inhibitory activity against matrix metalloprotease-3
How it was run: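 MMP-3 activated with APMA (4-aminophenylmercuric acetate); cleavage of quenched fluorogenic substrate (7-methoxycoumarin-4-yl)-Arg-Pro-Lys-Pro-Tyr-Ala-Nva-Trp-Met-Lys(Dnp)-NH₂ at the Ala–Nva bond monitored; IC50 (nM) derived.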

[1] = biological target: Matrix metalloproteinase-9 (Homo sapiens, UniProt P14780); experiment: In vitro inhibition of human matrix metalloprotease-9
Chain of Matrix metalloproteinase-9 (P14780 whole entry): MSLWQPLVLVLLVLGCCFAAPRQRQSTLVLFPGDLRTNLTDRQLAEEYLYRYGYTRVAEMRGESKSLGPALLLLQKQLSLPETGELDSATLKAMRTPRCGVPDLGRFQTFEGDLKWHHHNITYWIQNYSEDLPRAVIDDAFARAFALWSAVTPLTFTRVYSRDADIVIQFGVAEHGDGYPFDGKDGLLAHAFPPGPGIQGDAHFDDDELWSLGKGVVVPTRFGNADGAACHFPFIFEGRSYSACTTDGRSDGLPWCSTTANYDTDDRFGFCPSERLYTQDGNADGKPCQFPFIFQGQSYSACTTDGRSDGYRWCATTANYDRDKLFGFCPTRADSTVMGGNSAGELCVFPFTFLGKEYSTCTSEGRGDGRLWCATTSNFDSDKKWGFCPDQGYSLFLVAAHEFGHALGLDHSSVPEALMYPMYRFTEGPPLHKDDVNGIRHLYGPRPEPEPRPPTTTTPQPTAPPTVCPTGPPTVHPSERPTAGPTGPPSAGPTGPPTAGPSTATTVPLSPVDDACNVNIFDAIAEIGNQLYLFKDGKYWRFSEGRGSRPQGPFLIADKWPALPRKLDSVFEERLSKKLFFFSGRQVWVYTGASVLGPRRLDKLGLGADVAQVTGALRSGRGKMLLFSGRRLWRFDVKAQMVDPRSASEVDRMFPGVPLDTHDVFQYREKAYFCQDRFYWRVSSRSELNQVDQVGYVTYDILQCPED
How it was run: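 APMA-activated enzyme, fluorogenic quenched peptide substrate Dnp-Pro-Cha-Gly-Cys(Me)-His-Ala-Lys(Nma)-NH₂, cleaved between Gly and Cys; inhibition read as substrate cleavage, reported as IC50 (nM).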

[2] = biological target: 72 kDa type IV collagenase (Homo sapiens, UniProt P08253); experiment: In vitro inhibition of human matrix metalloprotease-2
Chain of 72 kDa type IV collagenase (P08253 whole entry): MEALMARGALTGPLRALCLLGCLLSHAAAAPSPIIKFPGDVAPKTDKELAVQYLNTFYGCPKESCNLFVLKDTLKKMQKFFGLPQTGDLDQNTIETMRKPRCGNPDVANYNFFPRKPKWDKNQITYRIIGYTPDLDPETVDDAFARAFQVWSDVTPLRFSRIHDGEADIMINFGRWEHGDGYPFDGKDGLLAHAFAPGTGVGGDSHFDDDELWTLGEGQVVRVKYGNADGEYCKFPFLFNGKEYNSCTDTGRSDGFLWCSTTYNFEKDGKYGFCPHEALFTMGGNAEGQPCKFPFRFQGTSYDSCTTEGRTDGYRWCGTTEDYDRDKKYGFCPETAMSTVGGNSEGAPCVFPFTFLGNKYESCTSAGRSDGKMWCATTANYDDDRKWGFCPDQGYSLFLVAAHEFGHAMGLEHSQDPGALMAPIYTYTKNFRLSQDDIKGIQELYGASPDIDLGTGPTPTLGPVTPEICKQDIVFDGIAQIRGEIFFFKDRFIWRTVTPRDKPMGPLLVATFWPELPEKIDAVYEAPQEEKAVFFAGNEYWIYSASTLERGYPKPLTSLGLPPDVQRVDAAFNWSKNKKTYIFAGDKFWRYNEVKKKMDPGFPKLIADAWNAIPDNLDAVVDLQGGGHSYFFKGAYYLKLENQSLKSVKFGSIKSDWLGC

Collagenase 3 = Collagenase 3 (Homo sapiens, UniProt P45452); experiment: In vitro inhibition of human matrix metalloprotease-13
Interstitial collagenase = biological target: T1, Interstitial collagenase (Homo sapiens, UniProt P03956); experiment: In vitro inhibition of human matrix metalloprotease-1
T1 sequence (P03956 whole entry): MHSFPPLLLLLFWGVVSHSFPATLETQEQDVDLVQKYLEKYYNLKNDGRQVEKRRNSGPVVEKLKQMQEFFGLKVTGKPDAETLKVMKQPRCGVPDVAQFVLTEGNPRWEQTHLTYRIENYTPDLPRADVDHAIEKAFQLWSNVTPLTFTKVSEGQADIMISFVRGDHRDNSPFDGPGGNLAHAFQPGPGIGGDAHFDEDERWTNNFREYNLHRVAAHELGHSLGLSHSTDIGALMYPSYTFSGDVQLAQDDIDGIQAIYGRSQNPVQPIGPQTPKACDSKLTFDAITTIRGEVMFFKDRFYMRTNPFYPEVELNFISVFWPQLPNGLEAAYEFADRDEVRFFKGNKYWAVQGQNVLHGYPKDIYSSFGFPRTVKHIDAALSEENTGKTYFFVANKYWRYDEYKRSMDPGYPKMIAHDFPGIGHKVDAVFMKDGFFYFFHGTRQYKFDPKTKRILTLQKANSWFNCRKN

Chain of Stromelysin-1 (P08254 whole entry): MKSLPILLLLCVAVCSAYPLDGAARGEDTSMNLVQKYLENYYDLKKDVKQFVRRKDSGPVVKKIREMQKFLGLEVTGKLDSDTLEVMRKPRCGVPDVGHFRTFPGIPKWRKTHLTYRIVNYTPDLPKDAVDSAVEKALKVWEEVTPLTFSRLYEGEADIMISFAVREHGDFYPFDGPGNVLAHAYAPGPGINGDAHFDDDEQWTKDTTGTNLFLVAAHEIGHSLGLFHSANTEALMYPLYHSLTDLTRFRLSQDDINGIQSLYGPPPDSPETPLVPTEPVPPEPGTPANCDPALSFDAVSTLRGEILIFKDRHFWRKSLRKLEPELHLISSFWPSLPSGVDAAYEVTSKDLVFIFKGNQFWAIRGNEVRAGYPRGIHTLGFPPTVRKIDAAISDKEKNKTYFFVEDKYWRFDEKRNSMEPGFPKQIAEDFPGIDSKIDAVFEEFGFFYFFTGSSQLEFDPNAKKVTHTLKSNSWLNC

IC50 (Stromelysin-1) [nM] | IC50 [1] [nM] | IC50 [2] [nM] | IC50 (Collagenase 3) [nM] | IC50 (Interstitial collagenase) [nM] | SMILES
20 | 0.2 | 30 |  |  | COc1ccc(S(=O)(=O)N(CC(C)C)C(CCSCc2ccc(-c3ccccc3)cc2)C(=O)NO)cc1 (centres undefined)
2.2 | 0.2 | 1.2 | 1.1 |  | COc1ccc(S(=O)(=O)N(CC(=O)NCc2cccnc2)C(CCSCc2ccccc2)C(=O)NO)cc1 (centres undefined)
0.7 | < 0.1 | 0.7 | 12 | 104 | COc1ccc(S(=O)(=O)N(CC(C)C)C(CCSCc2ccccc2)C(=O)NO)cc1 (centres undefined)
29 | 8 |  |  |  | COc1ccc(S(=O)(=O)N(CC(C)C)C(CCSCc2ccc(OCc3ccccc3)cc2)C(=O)NO)cc1 (centres undefined)
45 | 7 | 53 | 96 | 384 | CCC(C(=O)NO)N(CC(C)C)S(=O)(=O)c1ccc(OC)cc1 (centres undefined)
3.7 | 0.5 | 2.3 | 4.5 |  | COc1ccc(S(=O)(=O)N(CC(=O)NC(c2ccccc2)c2ccccc2)C(CCSCc2ccccc2)C(=O)NO)cc1 (centres undefined)
2.5 | 0.3 | 1.2 | 1.6 | 49 | COc1ccc(S(=O)(=O)N(CC(=O)NCc2c(OC)cc(OC)cc2OC)C(CCSCc2ccccc2)C(=O)NO)cc1 (centres undefined)
1.1 | 0.2 | 0.4 | 0.4 | 39 | COc1ccc(S(=O)(=O)N(CC(=O)NC(c2ccccn2)c2ccccn2)C(CCSCc2ccccc2)C(=O)NO)cc1 (centres undefined)
4.7 | 0.6 | 1.6 | 2.3 | 36 | COc1ccc(S(=O)(=O)N(CC(=O)NCc2cc(OC)cc(OC)c2)C(CCSCc2ccccc2)C(=O)NO)cc1 (centres undefined)
15.1 | 4.3 | 16 | 14 | 164 | CC(C)CN(C(CCSCc1ccccc1)C(=O)NO)S(=O)(=O)c1ccc(Br)cc1 (centres undefined)
 | 0.01 | 0.3 |  |  | COc1ccc(S(=O)(=O)N(CC(=O)NCC2CCCCC2)C(CCSCc2ccccc2)C(=O)NO)cc1 (centres undefined)
1.6 | 0.2 | 1 | 0.8 | 16 | COc1ccc(S(=O)(=O)N(CC(=O)NC2CCCCC2)C(CCSCc2ccccc2)C(=O)NO)cc1 (centres undefined)
705 | 149 | 1810 | 407 |  | COc1ccc(S(=O)(=O)N(CC(C)C)C(CCSCc2c(F)c(F)c(F)c(F)c2F)C(=O)NO)cc1 (centres undefined)
4.2 | 0.5 | 1.6 | 3.2 |  | CC(C)CN(C(CCSCc1ccccc1)C(=O)NO)S(=O)(=O)c1ccc(Oc2ccccc2)cc1 (centres undefined)
 | 1.88 | 8.82 |  |  | COc1ccc(S(=O)(=O)N(CC(=O)NC(C2CCCCC2)C2CCCCC2)C(CCSCc2ccccc2)C(=O)NO)cc1 (centres undefined)
0.9 | 0.2 | 0.7 | 0.7 | 19 | COc1ccc(CNC(=O)CN(C(CCSCc2ccccc2)C(=O)NO)S(=O)(=O)c2ccc(OC)cc2)cc1 (centres undefined)

SMILES | IC50 (Stromelysin-1) [nM] | IC50 [1] [nM] | IC50 [2] [nM] | IC50 (Collagenase 3) [nM] | IC50 (Interstitial collagenase) [nM]
CC(C)CN(C(CCSCc1ccccc1)C(=O)NO)S(=O)(=O)c1ccc(-c2ccccc2)cc1 (centres undefined) | 90 | 2.5 | 4.1 | 3.8 | 
COc1ccc(S(=O)(=O)N(CC(=O)N2CCOCC2)C(CCSCc2ccccc2)C(=O)NO)cc1 (centres undefined) | 195 | 29 | 16 | 23 | 532
COc1ccc(S(=O)(=O)N(CC(C)C)C(CCS(=O)(=O)Cc2ccccc2)C(=O)NO)cc1 (centres undefined) | 10.3 | 0.9 | 4.22 | 11.8 | 396
COc1ccc(S(=O)(=O)N(CC(C)C)C(CCSCc2cccc(OC)c2)C(=O)NO)cc1 (centres undefined) | 5.7 | 3.2 | 3.78 | 5.3 | 297
COc1ccc(S(=O)(=O)N(CC(C)C)C(CCSCc2cccnc2)C(=O)NO)cc1 (centres undefined) | 6.2 | 3 | 6.3 | 16.2 | 126
COc1ccc(S(=O)(=O)N(CC(=O)NCc2ccccc2)C(CCSCc2ccccc2)C(=O)NO)cc1 (centres undefined) | 1.6 | 0.2 | 0.7 | 0.5 | 51
COc1ccc(S(=O)(=O)N(CC(C)C)C(CCSCc2ccsc2)C(=O)NO)cc1 (centres undefined) | 5.4 | 1 | 3.2 | 5.1 | 188
